Data set [1] deals with Leishmania amazonensis. Kind of data set: Antileishmanial activity against Leishmania amazonensis in mouse J774 cells.
Data set [2] concerns Leishmania donovani. Briefly: Antileishmanial activity against Leishmania donovani axenic amastigotes. Type of data set: functional, organism-based. The essentials: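 Axenic L. donovani amastigotes; IC50 is the mean of at least two independent assays.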
The subject of a further data set is L6. Kind of data set: Cytotoxicity against rat L6 cells. Type of data set: cell-based.
The test system of the next data set is J774. Briefly: Cytotoxicity against mouse J774 cells. Type of data set: cell-based.
In data set [3] the test system is Leishmania amazonensis. Briefly: Antileishmanial activity against Leishmania amazonensis in mouse J774 cells at <5 uM.
A short description of data set [4]: Binding affinity to poly(dA-dT)2 assessed as melting temperature.
For data set [5], the system named is Leishmania donovani. Kind of data set: Induction of mitochondrial dilation in Leishmania donovani axenic amastigotes at […] after 24 hrs. Type of data set: functional, organism-based.
Data set [6] concerns Leishmania donovani. Briefly: Induction of kinetoplast disintegration in Leishmania donovani axenic amastigotes at […] after 24 hrs. Type of data set: functional, organism-based.

Active and inactive are the calls of the source. The calls are words filed in the database; no cut-off is given here.

Turning to `C[C@@H]1[C@H](O)[C@@H](C)/C=C/C=C/C=C/C=C/C=C/C=C/C=C/[C@H](O[C@@H]2O[C@H](C)[C@@H](O)[C@H](N)[C@@H]2O)C[C@@H]2O[C@](O)(C[C@@H](O)C[C@@H](O)[C@H](O)CC[C@@H](O)C[C@@H](O)CC(=O)O[C@H]1C)C[C@H](O)[C@H]2C(=O)O` (stereo in doubt) [AMPHOTERICIN B], half-maximal inhibition in the data set with Leishmania amazonensis [1] (IC50) required 0.046 µM.

As to `N=C(N)c1ccc(-c2cnc(-c3ccc(C(=N)N)cc3)cn2)cc1`, the IC50 was determined as 0.56 µM in the data set on Leishmania donovani [2] and 43 µM in the data set with L6.

Turning to `N=C(N)c1ccc(-c2ccc(-c3ccc(C(=N)N)cn3)cn2)cc1`, the IC50 with Leishmania donovani [2] came to 6.8 µM; with L6 it was 28 µM.

For the molecule `N=C(N)c1ccc(-c2ccc(-c3ccc(C(=N)N)nc3)cc2)cn1`, the IC50 was determined as 0.063 µM in the data set with Leishmania donovani [2] and 1.2 µM with L6. In addition, in the data set with J774, the Activity entry is “Toxic”. Further, the outcome in the data set on Leishmania amazonensis [3] was inactive.

For the molecule `N=C(N)c1ccc(-c2ccc(-c3ccc(C(=N)N)cc3)c(F)c2)cc1`, the thermal shift (ΔTm) in data set [4] was found to be 15.1 °C. The concentration for half-maximal inhibition (IC50) was determined as 0.34 µM with Leishmania donovani [2] and 6.4 µM in the data set with L6.

On to `N=C(N)c1ccc(-c2cnc(-c3ccc(C(=N)N)nc3)nc2)cn1`, for which the thermal shift (ΔTm) in data set [4] amounted to 6.8 °C. Moreover, the IC50 in the data set on Leishmania donovani [2] was 1.8 µM; in the data set on L6, 5.3 µM.

Take `N=C(N)c1ccc(-c2ccc(-c3ccc(C(=N)N)cc3)nn2)cc1`: the figures for the half-maximal inhibitory concentration (IC50) in the data set on Leishmania donovani [2] and with L6 were 0.72 µM and 31 µM, respectively.

On to `N=C(N)c1ccc(-c2ccc(-c3cnc(C(=N)N)cn3)cn2)cc1`, for which the concentration for half-maximal inhibition (IC50) with Leishmania donovani [2] turned out to be 16 µM; in the data set with L6, 93 µM.

Consider `N=C(N)c1ccc(-c2ccc(-c3ccc(C(=N)N)nc3)cn2)cc1`, for which the IC50 in the data set with Leishmania donovani [2] came out at 0.51 µM; in the data set on L6, 20 µM.

On to `N=C(N)c1ccc(-c2ccc(-c3cnc(C(=N)N)nc3)cc2)cc1`, for which the figures for the 50% inhibitory concentration (IC50) in the data set on Leishmania donovani [2] and in the data set with L6 were 0.2 µM and 4.7 µM, respectively.

`N=C(N)c1ccc(-c2ccc(-c3ccc(C(=N)N)nc3)cc2)cc1`: the half-inhibitory concentration (IC50) turned out to be 0.084 µM in the data set on Leishmania donovani [2] and 2.8 µM in the data set on L6.

In the case of `N=C(N)c1ccc(-c2ccc(-c3cnc(C(=N)N)nc3)cn2)cc1`, the IC50 came to 2.6 µM with Leishmania donovani [2] and 6.4 µM with L6.

`N=C(N)c1ccc(-c2ccc(-c3ccc(C(=N)N)cc3)cc2)cc1`: the outcome in the data set with Leishmania donovani [5] and with Leishmania donovani [6] was Active. Moreover, the results for the IC50 in the data set with Leishmania donovani [2] and with L6 were 0.27 µM and 22 µM, respectively. The Activity entry in the data set with J774 was “Toxic”. In addition, the outcome in the data set on Leishmania amazonensis [3] was inactive.

On to `N=C(N)c1ccc(-c2ccc(-c3ccc(C(=N)N)cn3)cc2)cc1`, for which the values for the 50% inhibitory concentration (IC50) in the data set with Leishmania donovani [2] and with L6 were 1.4 µM and 27 µM, respectively.

`N=C(N)c1ccc(-c2ccc(-c3ccc(C(=N)N)cn3)cc2)nc1` yielded an IC50 in the data set with Leishmania donovani [2] of over 100 µM.

In the case of `N=C(N)c1ncc(-c2ccc(-c3cnc(C(=N)N)nc3)cc2)cn1`, the IC50 with Leishmania donovani [2] turned out to be 1.7 µM; in the data set with L6, 2.2 µM.

Turning to `N=C(N)c1ccc(-c2cnc(-c3ccc(C(=N)N)cc3)nc2)cc1`, the IC50 with Leishmania donovani [2] turned out to be 1.1 µM; in the data set on L6 it was 41 µM.

As to `N=C(N)c1ccc(-c2ccc(-c3ccc(C(=N)N)cc3)nc2)cc1`, the IC50 in the data set on Leishmania donovani [2] was determined as 0.82 µM; in the data set on L6, 50 µM.

In turn, `N=C(N)c1cnc(-c2ccc(-c3cnc(C(=N)N)cn3)cc2)cn1` yielded an IC50 in the data set on L6 of 47 µM.

By IC50 is commonly meant the concentration needed to halve the response being measured. Higher therefore signals lower potency. Usually ΔTm stands for the shift of the melting midpoint relative to a reference.

These data come from ChEMBL document CHEMBL1141608, “Azaterphenyl diamidines as antileishmanial agents” (Bioorg Med Chem Lett, 2008).
